Laboratory results as given in ChEMBL document CHEMBL3407388, “Synthesis, anticancer activity and molecular docking studies on a series of heterocyclic trans-cyanocombretastatin analogues as antitubulin agents” (2015).

Tests used:
[1] = Cytotoxicity against human UACC257 cells assessed as growth inhibition after 48 hrs by SRB assay; assay type: functional; settings: UACC-257, 48 h
SK-MEL-28 = assay: Cytotoxicity against human SK-MEL-28 cells assessed as growth inhibition after 48 hrs by SRB assay; assay type: functional; settings: SK-MEL-28, 48 h
How it was run: (§1)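 NCI 60-cell panel; compounds passing a single-dose screen (10−5 M, 48 h) were tested at five 10-fold dilutions (10−4 to 10−8 M) with 48 h drug exposure. GI50 is the molar concentration giving 50% reduction in net cell growth relative to cell numbers on day 0.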

NCI-H322M = assay: Cytotoxicity against human NCI-H322M cells assessed as growth inhibition after 48 hrs by SRB assay; assay type: functional; how it was run: as §1
SK-MEL-2 = assay: Cytotoxicity against human SK-MEL-2 cells assessed as growth inhibition after 48 hrs by SRB assay; assay type: functional; settings: SK-MEL-2, 48 h; how it was run: as §1
NCI-H522 = assay: Cytotoxicity against human NCI-H522 cells assessed as growth inhibition after 48 hrs by SRB assay; assay type: functional; settings: NCI-H522, 48 h; how it was run: as §1
CCRF-CEM = assay: Cytotoxicity against human CCRF-CEM cells assessed as growth inhibition after 48 hrs by SRB assay; assay type: functional; how it was run: as §1
MV4-11 = assay: Anti-leukemic activity against human MV4-11 cells assessed as cell dead after 24 to 48 hrs by annexin V-FITC/7-AAD staining-based flow cytometric analysis; assay type: functional; settings: read-out: LD50 (the source's name)
How it was run: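 MV4-11 cells grown in IMDM with 10% FBS, penicillin and streptomycin, seeded at 5 × 10^5/ml and treated. At 24 and 48 h they were stained with annexin V-FITC plus 1 μg/ml 7-AAD. Percent dead cells (annexin V+) was read by flow cytometry and expressed relative to the DMSO vehicle control.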

HOP-62 = assay: Cytotoxicity against human HOP62 cells assessed as growth inhibition after 48 hrs by SRB assay; assay type: functional; settings: HOP-62, 48 h; how it was run: as §1
SK-MEL-5 = assay: Cytotoxicity against human SK-MEL-5 cells assessed as growth inhibition after 48 hrs by SRB assay; assay type: functional; settings: SK-MEL-5, 48 h; how it was run: as §1
ACHN = assay: Cytotoxicity against human ACHN cells assessed as growth inhibition after 48 hrs by SRB assay; assay type: functional; how it was run: as §1
Malme-3M = assay: Cytotoxicity against human MALME-3M cells assessed as growth inhibition after 48 hrs by SRB assay; assay type: functional; how it was run: as §1
MDA-MB-468 = assay: Cytotoxicity against human MDA-MB-468 cells assessed as growth inhibition after 48 hrs by SRB assay; assay type: functional; settings: MDA-MB-468, 48 h; how it was run: as §1
SR = assay: Cytotoxicity against human SR cells assessed as growth inhibition after 48 hrs by SRB assay; assay type: functional
A549 = assay: Cytotoxicity against human A549 cells assessed as growth inhibition after 48 hrs by SRB assay; assay type: functional; settings: A549, 48 h; how it was run: as §1
NCI-H460 = assay: Cytotoxicity against human NCI-H460 cells assessed as growth inhibition after 48 hrs by SRB assay; assay type: functional; settings: NCI-H460, 48 h; how it was run: as §1
[2] = Cytotoxicity against human EKVX cells assessed as growth inhibition after 48 hrs by SRB assay; assay type: functional; how it was run: as §1
HOP-92 = assay: Cytotoxicity against human HOP92 cells assessed as growth inhibition after 48 hrs by SRB assay; assay type: functional; settings: HOP-92, 48 h; how it was run: as §1
T47D = assay: Cytotoxicity against human T47D cells assessed as growth inhibition after 48 hrs by SRB assay; assay type: functional
Tubulin (Homo sapiens) = Tubulin (Homo sapiens) (UniProt P68371+Q9H4B7+P0DPH7+P68366+Q13509+Q71U36+P04350+Q3ZCM7+P07437+P68363+Q9BQE3+Q6PEY2+Q13885+Q9BVA1+Q9BUF5); assay: Inhibition of tubulin polymerization in human MV4-11 cells at 50 nM after 2 hrs by immunoblot analysis relative to control; assay type: cell-based
How it was run: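 MV4-11 AML cells were exposed for 2 h to 25, 50 or 100 nM compound. Free tubulin (supernatant) and polymerized tubulin (pellet) were separated and detected by anti-tubulin immunoblot.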

Row | SMILES | GI50 [1] [nM] | GI50 (SK-MEL-28) [nM] | GI50 (NCI-H322M) [nM] | GI50 (SK-MEL-2) [nM] | GI50 (NCI-H522) [nM] | GI50 (CCRF-CEM) [nM] | CC50 (MV4-11) [nM] | GI50 (HOP-62) [nM] | GI50 (SK-MEL-5) [nM] | GI50 (ACHN) [nM] | GI50 (Malme-3M) [nM] | GI50 (MDA-MB-468) [nM] | GI50 (SR) [nM] | GI50 (A549) [nM] | GI50 (NCI-H460) [nM] | GI50 [2] [nM] | GI50 (HOP-92) [nM] | GI50 (T47D) [nM] | inhibition (Tubulin (Homo sapiens)) [%]
1 | COc1cc(/C(C#N)=C/c2nc3ccccc3s2)cc(OC)c1OC | > 100000 | 1810 | 2290 | 287 | 22 | 55 | 233 | 1930 | 100 | 89 | 515 | 84 | 107 | 379 | 336 | – | – | – | –
2 | COc1cc(/C(C#N)=C/c2cc3ccccc3o2)cc(OC)c1OC | 63200 | < 10 | < 10 | < 10 | < 10 | 24 | 47 | < 10 | < 10 | 217 | 59900 | 22 | < 10 | < 10 | < 10 | 59 | < 10 | 4340 | > 50
3 | COc1cc(OC)cc(/C(C#N)=C/c2nc3ccccc3s2)c1 | – | 1980 | > 10000 | 958 | – | – | 4340 | 3350 | 1370 | 518 | 699 | 2040 | 402 | – | 2860 | – | 534 | 1180 | –
4 | COc1cc(/C(C#N)=C/c2cc3ccccc3[nH]2)cc(OC)c1OC | 1060 | – | – | < 10 | < 10 | 17 | 44 | < 10 | < 10 | < 10 | 8280 | 22 | < 10 | < 10 | < 10 | 1160 | < 10 | 2500 | > 50
5 | COc1cc(OC)cc(/C(C#N)=C/c2c[nH]c3ccccc23)c1 | – | 81 | – | 51 | 27 | 42 | 375 | 273 | 48 | – | – | 51 | 33 | 61 | 39 | 478 | 68 | – | –
6 | COc1cc(/C(C#N)=C/c2cc3ccccc3n2Cc2ccc(C#N)cc2)cc(OC)c1OC | 62 | 161 | 465 | 528 | 33 | 136 | 369 | 92 | 60 | 79 | – | 41 | – | 76 | 93 | – | 77 | 95200 | –
7 | COc1cc(/C(C#N)=C/c2c[nH]c3ccccc23)cc(OC)c1OC | 11300 | 90 | – | – | 37 | 58 | 565 | 82 | 42 | 1760 | 12500 | 41 | 22 | 78 | 41 | 596 | 1010 | 58 | –
8 | COc1ccc2[nH]cc(/C=C(\C#N)c3cc(OC)c(OC)c(OC)c3)c2c1 | 10700 | 92 | 44 | – | 86 | 64 | 467 | 133 | 36 | 1660 | 5850 | 35 | 27 | 86 | 37 | 485 | 83 | 65 | –
9 | COc1cc(/C(C#N)=C/c2coc3ccccc23)cc(OC)c1OC | – | 1610 | 19100 | 304 | 261 | 1410 | 4530 | 6980 | 336 | 1940 | 868 | 237 | 681 | 665 | 839 | – | 3020 | 811 | –
10 | COc1ccc(/C(C#N)=C/c2c[nH]c3ccccc23)cc1OC | 11900 | 6250 | 24300 | 4700 | 3050 | 2740 | > 20000 | 8690 | 4270 | 23700 | 9910 | – | 1450 | 5160 | 4510 | 18500 | 5260 | 6830 | –
11 | COc1ccc(/C(C#N)=C/c2cc3ccccc3o2)cc1OC | 18000 | 3510 | 6180 | 487 | 438 | 777 | > 20000 | 2290 | 564 | 12400 | 629 | 421 | 470 | 520 | 472 | – | 1130 | 996 | –
12 | COc1ccc(/C(C#N)=C/c2cc3ccccc3[nH]2)cc1OC | 27000 | 1940 | 735 | 312 | 49 | 62 | – | – | 142 | 82 | – | 350 | 42 | 114 | 53 | 307 | 58 | 573 | –
